Measured values from ChEMBL document CHEMBL1144027, “Synthesis and antimycobacterial evaluation of newer 1-cyclopropyl-1,4-dihydro-6-fluoro-7-(substituted secondary amino)-8-methoxy-5-(sub)-4-oxoquinoline-3-carboxylic acids” (Bioorg Med Chem, 2008).
≈ marks a conversion by molar mass, not a printed value.

Tests used:
Mus musculus [1] = experiment: (§1) Phototoxicity in Swiss albino mouse assessed as erythema incidence at 140 mg/kg, po after 48 hrs of irradiation; assay type: organism-based; design: dose 140 mg/kg, route oral; settings: in vivo
In short: (§2)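 Female Swiss albino mice (~2 months, 20-25 g), fasted ≥18 h, single 140 mg/kg oral gavage dose; groups of 6 (compound, lomefloxacin HCl 140 mg/kg, 0.5% carboxymethylcellulose vehicle 10 ml/kg); UV irradiation 4 h (~18 J/cm²) right after dosing; both ears scored for erythema, oedema, thickness pre-dose, at end of irradiation, and ~24-96 h; thickness given as mean of both ears ± SEM.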

Mus musculus [2] = experiment: Phototoxicity in Swiss albino mouse assessed as erythema incidence at 140 mg/kg, po after 24 hrs of irradiation; assay type: organism-based; design: dose 140 mg/kg, route oral; settings: in vivo; in short: as §2
Mus musculus [3] = experiment: as §1; assay type: organism-based; design: dose 140 mg/kg, route oral; settings: in vivo; in short: as §2; remark: listed apart in the source
Mus musculus [4] = experiment: Phototoxicity in Swiss albino mouse assessed as ear thickness at 140 mg/kg, po after 48 hrs of irradiation; assay type: organism-based; design: dose 140 mg/kg, route oral; settings: in vivo; in short: as §2
Mus musculus [5] = experiment: Phototoxicity in Swiss albino mouse assessed as ear thickness at 140 mg/kg, po after 4 hrs of irradiation; assay type: organism-based; design: dose 140 mg/kg, route oral; settings: in vivo; in short: as §2
Mus musculus [6] = experiment: Phototoxicity in Swiss albino mouse assessed as erythema incidence at 140 mg/kg, po after 96 hrs of irradiation; assay type: organism-based; design: dose 140 mg/kg, route oral; settings: in vivo; in short: as §2
Mus musculus [7] = experiment: Phototoxicity in Swiss albino mouse assessed as ear thickness at 140 mg/kg, po after 24 hrs of irradiation; assay type: organism-based; design: dose 140 mg/kg, route oral; settings: in vivo; in short: as §2
Mus musculus [8] = experiment: Phototoxicity in Swiss albino mouse assessed as ear thickness at 140 mg/kg, po after 96 hrs of irradiation; assay type: organism-based; design: dose 140 mg/kg, route oral; settings: in vivo; in short: as §2
Mus musculus [9] = experiment: Phototoxicity in Swiss albino mouse assessed as erythema incidence at 140 mg/kg, po after 4 hrs of irradiation; assay type: organism-based; design: dose 140 mg/kg, route oral; settings: in vivo; in short: as §2
Mus musculus [10] = experiment: Phototoxicity in Swiss albino mouse assessed as ear thickness at 140 mg/kg, po after 72 hrs of irradiation; assay type: organism-based; design: dose 140 mg/kg, route oral; settings: in vivo; in short: as §2
Vero = experiment: Cytotoxicity against african green monkey Vero cells after 72 hrs by MTT assay; assay type: cell-based; settings: Chlorocebus sabaeus
In short: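 Mammalian Vero cells exposed to compounds at 62.5 µg/ml for 72 h; viability read by cellular conversion of MTT to formazan (Cell Titer 96 non-radioactive proliferation assay).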

[11] = test system: Mycobacterium tuberculosis; experiment: Antimycobacterial activity against Mycobacterium tuberculosis H37Rv by agar dilution method; assay type: functional
In short: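 Agar dilution MIC on Middlebrook 7H11 agar with OADC, following the NCCLS-recommended approach, run in duplicate. The MDR clinical isolate was resistant to isoniazid, rifampicin, ethambutol and ofloxacin.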

[12] = test system: Mycolicibacterium smegmatis; experiment: Antimycobacterial activity against Mycobacterium smegmatis MC2 by agar dilution method; assay type: functional
In short: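 Agar dilution in Middlebrook 7H11 agar with OADC, run along NCCLS-recommended lines; M. smegmatis ATCC 14468 (MC2); MIC determined in duplicate.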

[13] = target: DNA gyrase subunit B (Mycobacterium smegmatis (strain ATCC 700084 / mc(2)155), UniProt A0QNE0); experiment: Inhibition of Mycobacterium smegmatis MC2 DNA gyrase GyrB ATPase supercoiling activity; design: species or system Mycolicibacterium smegmatis
In short: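 Gyrase purified from M. smegmatis MC2 cells; compounds in DMSO pre-incubated with enzyme, then 400 ng relaxed pUC18 added in 35 mM Tris-HCl pH 7.5, 5 mM MgCl2, 25 mM K glutamate, 2 mM spermidine, 2 mM ATP, BSA, tRNA, 5% glycerol; 30 min; heat-stopped 65 °C 15 min; agarose gel, ethidium bromide staining; ciprofloxacin 10 µg/ml and 5% DMSO controls.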

[14] = test system: Mycobacterium tuberculosis; experiment: Antimycobacterial activity against Mycobacterium tuberculosis ATCC 35801 infected in CD1 mouse assessed as bacterial load in lungs at 25 mg/kg, ip after 10 days; assay type: functional; settings: route intraperitoneal
In short: (§3)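 Female CD-1 mice, 6 weeks old, six per group, infected IV via caudal vein with ~10⁷ viable organisms. Intraperitoneal treatment started 10 days after inoculation and ran 10 days. At 35 days post-infection, spleens and right lungs were homogenised and serially 10-fold diluted onto 7H10 agar, incubated 4 weeks at 37 °C in ambient air. CFU compared with vehicle-treated controls.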

[15] = test system: Mycobacterium tuberculosis; experiment: Antimycobacterial activity against Mycobacterium tuberculosis ATCC 35801 infected in CD1 mouse assessed as bacterial load in spleen at 25 mg/kg, ip after 10 days; assay type: functional; settings: route intraperitoneal; in short: as §3
[16] = test system: Mycobacterium tuberculosis; experiment: Antimycobacterial activity against Mycobacterium tuberculosis ATCC 35801 infected in CD1 mouse assessed as bacterial load in lungs at 50 mg/kg, ip after 10 days; assay type: functional; settings: route intraperitoneal; in short: as §3
[17] = test system: Mycobacterium tuberculosis; experiment: Antimycobacterial activity against Mycobacterium tuberculosis ATCC 35801 infected in CD1 mouse assessed as bacterial load in spleen at 50 mg/kg, ip after 10 days; assay type: functional; settings: route intraperitoneal; in short: as §3

Chain of DNA gyrase subunit B (Mycobacterium smegmatis (strain ATCC 700084 / mc(2)155), UniProt A0QNE0) (A0QNE0 whole entry): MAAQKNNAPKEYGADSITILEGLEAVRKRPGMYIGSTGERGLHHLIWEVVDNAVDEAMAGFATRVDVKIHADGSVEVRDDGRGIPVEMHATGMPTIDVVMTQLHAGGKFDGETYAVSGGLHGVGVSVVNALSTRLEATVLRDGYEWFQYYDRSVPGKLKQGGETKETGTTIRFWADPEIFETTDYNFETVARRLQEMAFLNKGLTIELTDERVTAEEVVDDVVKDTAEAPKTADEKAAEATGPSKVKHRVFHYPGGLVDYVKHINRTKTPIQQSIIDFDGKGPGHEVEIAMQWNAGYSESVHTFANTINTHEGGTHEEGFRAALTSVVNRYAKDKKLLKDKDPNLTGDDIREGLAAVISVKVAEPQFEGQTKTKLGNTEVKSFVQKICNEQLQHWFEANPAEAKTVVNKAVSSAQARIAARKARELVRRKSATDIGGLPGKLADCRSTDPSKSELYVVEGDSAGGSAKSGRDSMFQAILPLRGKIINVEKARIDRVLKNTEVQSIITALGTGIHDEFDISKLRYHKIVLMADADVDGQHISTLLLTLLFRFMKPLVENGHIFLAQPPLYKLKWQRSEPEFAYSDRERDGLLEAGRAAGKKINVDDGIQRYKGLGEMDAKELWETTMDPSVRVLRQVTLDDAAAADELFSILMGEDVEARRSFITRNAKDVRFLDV

Row | SMILES | IC50 (Vero) | MIC [11] | MIC [12] | also measured
1 | CCn1cc(C(=O)O)c(=O)c2cc(F)c(N3CCNC(C)C3)c(F)c21 (stereo not given) [LOMEFLOXACIN] | – | – | – | Activity (Mus musculus [1]): Toxic; Activity (Mus musculus [2]): Toxic; Activity (Mus musculus [3]): Toxic; Activity (Mus musculus [4]): 0.53 mm; Activity (Mus musculus [5]): 0.4 mm; Activity (Mus musculus [6]): Toxic; Activity (Mus musculus [7]): 0.48 mm; Activity (Mus musculus [8]): 0.6 mm; Activity (Mus musculus [9]): Toxic; Activity (Mus musculus [10]): 0.64 mm
2 | COc1c(N2COCC2(C)C)c(F)cc2c(=O)c(C(=O)O)cn(C3CC3)c12 | 166 µM | 4.14 µM (≈ 1.56 µg/mL) | 16.6 µM (≈ 6.25 µg/mL) | –
3 | COc1c(N2CCc3ccccc3C2C(=O)NC(C)(C)C)c(F)c([N+](=O)[O-])c2c(=O)c(C(=O)O)cn(C3CC3)c12 (stereo not given) | 113 µM | 1.41 µM (≈ 0.779 µg/mL) | 2.82 µM (≈ 1.56 µg/mL) | IC50 [13]: > 90.5 µM
4 | NNC(=O)c1ccncc1 [ISONIAZID] | > 456 µM | 0.36 µM (≈ 0.0494 µg/mL) | 45.6 µM (≈ 6.25 µg/mL) | Activity [14]: 5.86; Activity [15]: 4.71
5 | COc1c(N2CCNC(C)C2)c(F)cc2c(=O)c(C(=O)O)cn(C3CC3)c12 (stereo not given) [GATIFLOXACIN] | > 155 µM | 1.04 µM (≈ 0.39 µg/mL) | 2.08 µM (≈ 0.781 µg/mL) | Activity [16]: 6.02; Activity [17]: 6.92
6 | COc1c(N2CCN(C(=O)c3ccco3)CC2)c(F)cc2c(=O)c(C(=O)O)cn(C3CC3)c12 | – | 13.7 µM (≈ 6.25 µg/mL) | 13.7 µM (≈ 6.25 µg/mL) | –
7 | COc1c(N2CCn3cc(C(=O)O)nc3C2)c(F)cc2c(=O)c(C(=O)O)cn(C3CC3)c12 | 141 µM | 3.53 µM (≈ 1.56 µg/mL) | 7.08 µM (≈ 3.13 µg/mL) | –
8 | COc1c(N2CCN(C(c3ccccc3)c3ccc(Cl)cc3)CC2)c(F)c([N+](=O)[O-])c2c(=O)c(C(=O)O)cn(C3CC3)c12 (stereo not given) | 103 µM | 1.28 µM (≈ 0.777 µg/mL) | 10.3 µM (≈ 6.25 µg/mL) | –
9 | COc1c(N2CCC3(CC2)OCCO3)c(F)cc2c(=O)c(C(=O)O)cn(C3CC3)c12 | 149 µM | 0.93 µM (≈ 0.389 µg/mL) | 1.86 µM (≈ 0.778 µg/mL) | Activity [16]: 6.12; IC50 [13]: > 119 µM; Activity [17]: 6.41
10 | COc1c(N2CCC3(CC2)OCCO3)c(F)c([N+](=O)[O-])c2c(=O)c(C(=O)O)cn(C3CC3)c12 | 135 µM | 0.84 µM (≈ 0.389 µg/mL) | 6.75 µM (≈ 3.13 µg/mL) | –
11 | COc1c(N2CC(C)OC(C)C2)c(F)c([N+](=O)[O-])c2c(=O)c(C(=O)O)cn(C3CC3)c12 (stereo not given) | 144 µM | 0.89 µM (≈ 0.388 µg/mL) | 1.79 µM (≈ 0.779 µg/mL) | Activity (Mus musculus [1]): Non-toxic; Activity (Mus musculus [2]): Non-toxic; Activity (Mus musculus [3]): Non-toxic; Activity (Mus musculus [4]): 0.36 mm; Activity (Mus musculus [5]): 0.29 mm; Activity (Mus musculus [6]): Non-toxic; IC50 [13]: 115 µM; Activity (Mus musculus [7]): 0.35 mm; Activity (Mus musculus [8]): 0.33 mm; Activity (Mus musculus [10]): 0.34 mm
12 | COc1c(N2CCC(N3CCCCC3)CC2)c(F)cc2c(=O)c(C(=O)O)cn(C3CC3)c12 | – | 7.06 µM (≈ 3.13 µg/mL) | 14.1 µM (≈ 6.25 µg/mL) | –
13 | COc1c(N2CCN(Cc3ccc4c(c3)OCO4)CC2)c(F)cc2c(=O)c(C(=O)O)cn(C3CC3)c12 | 126 µM | 1.57 µM (≈ 0.778 µg/mL) | 3.15 µM (≈ 1.56 µg/mL) | IC50 [13]: > 101 µM
14 | COc1c(N2CCSCC2)c(F)cc2c(=O)c(C(=O)O)cn(C3CC3)c12 | 165 µM | 2.06 µM (≈ 0.78 µg/mL) | 4.12 µM (≈ 1.56 µg/mL) | –
15 | COc1c(N2CCC(n3c(=O)[nH]c4cc(Cl)ccc43)CC2)c(F)cc2c(=O)c(C(=O)O)cn(C3CC3)c12 | – | 5.94 µM (≈ 3.13 µg/mL) | 5.94 µM (≈ 3.13 µg/mL) | –
16 | COc1c(N2CCC(O)(c3ccc(Cl)cc3)CC2)c(F)cc2c(=O)c(C(=O)O)cn(C3CC3)c12 | – | 6.43 µM (≈ 3.13 µg/mL) | 12.8 µM (≈ 6.25 µg/mL) | –
17 | COc1c(N2CCN(C(c3ccccc3)c3ccc(Cl)cc3)CC2)c(F)cc2c(=O)c(C(=O)O)cn(C3CC3)c12 (stereo not given) | – | 11.1 µM (≈ 6.25 µg/mL) | 44.5 µM (≈ 25 µg/mL) | –
18 | COc1c(N2COCC2(C)C)c(F)c([N+](=O)[O-])c2c(=O)c(C(=O)O)cn(C3CC3)c12 | 148 µM | 1.85 µM (≈ 0.78 µg/mL) | 3.7 µM (≈ 1.56 µg/mL) | –
